Bioassay records deposited in PubChem by several laboratories.
iPSC survival up – enhancers of single-cell hiPSC survival, primary screen, ATPlite luminescence. AID 602274, 2012. survival enhancement, % at 20 µM. 100% = ROCK inhibitor wells, 0% = DMSO. 360,000 tested, 0.044% active; in the data active = survival enhancement above about 18%;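 note: cells exposed to compounds for 16 hours before the ATP read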
Cardio protect – cardioprotection against H2O2-induced cell death, primary screen, uHTS, H9c2 cells, ATPLite luminescence | 360,000 tested, 0.63% active | AID 588492, 2011 | H9c2 cardiomyocytes, H2O2 injury protection, 2 h | protection from H2O2 cell death, % at 20 µM;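 active = compounds giving at least 50% protection of heart cells from peroxide-induced death in the single-dose screen, raw or plate-pattern-corrected value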;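 note: 0% = DMSO wells with peroxide and 100% = DMSO wells without peroxide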
SENP1 inh – human SENP1 catalytic domain inhibitors, primary screen, biochemical, FRET, uHTS; Sentrin-specific protease 1 (Homo sapiens), Q9P0U3; recombinant SENP1 catalytic domain, CyPet-SUMO1-YPet FRET cleavage; inhibition, % at 10 µM; 360,000 tested, 0.21% active; AID 624204, 2012;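 active = inhibition at least 30% at 10 µM, raw YFP signal under a set limit, fluorescence ratio 0.5 to 1.5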;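 note: 0% = enzyme with DMSO and 100% = no enzyme wells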
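Controls: no-enzyme wells low, DMSO-plus-enzyme wells high control. Test system: human recombinant His6-tagged SENP1 catalytic domain enzyme. Reagent: SFCypet-SUMO1-SFYpet FRET protein substrate, 25 nM final. Doses: one dose per compound, 10 µM, 0.5% DMSO. Detection: FRET, CFP and YFP emission. Timing: 50 min reaction at room temperature.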
FAS-TE inh – FAS thioesterase domain inhibitors, primary screen, biochemical, fluorescence intensity, uHTS | inhibition, % at 15 µM | Fatty acid synthase (Homo sapiens), P49327 | 360,000 tested, 0.67% active | recombinant FAS-TE, OMFH fluorogenic substrate, fluorescence endpoint;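 active = compounds whose normalised, plate-corrected inhibition of enzyme fluorescence in the single-dose primary screen is 50% or more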;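 note: 0% = DMSO with enzyme and 100% = substrate without enzyme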
GRIN3A LBD mod – binders of NR3A ligand-binding domain, primary screen, biophysical, differential scanning fluorimetry, uHTS; 340,000 tested, 2.5% active; AID 1259313, 2017; NR3A LBD differential scanning fluorimetry, Tm shift; 0% = protein alone, 100% = glycine-bound protein; Tm shift relative to glycine control, % at 25 µM;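 active = melting temperature shift of at least 10% of the positive control shift, at one fixed dose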
Arr AP2 block – inhibitors of beta-arrestin/AP2 binding, primary screen, biochemical, GPCR trafficking, flow cytometry | 340,000 tested, 0.31% active | inhibition, % at 10 µM | FITC-arrestin peptide / GST-AP2 beads; AP2 beta2 appendage carries R879A mutation | beta-arrestin 1 C-terminal peptide binding to AP2 beta2-adaptin appendage (human);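 active = inhibition above a set limit, near 3 SD of compounds lacking own fluorescence, cut at about 54% in these data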;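 note: plate controls were DMSO wells for no effect and 5 µM unlabelled arrestin peptide for full effect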
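System: GST-AP2 R879A bound to glutathione beads, E. coli-expressed. Also added: 50 nM FITC-arrestin peptide. Schedule: compound with beads 12 min RT, then probe 1 h RT. Signal: bead flow cytometry, FITC channel. Read-out basis: percent response.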
Arr-AP2 CP1 – inhibitors of arrestin peptide binding to AP2, confirmation, biochemical, cherry pick 1, flow cytometry beads; shares compounds with Arr AP2 block; GST-AP2 beads, FITC arrestin peptide binding; GST-fused beta2-adaptin appendage, R879A mutant; inhibition, % at 10 µM; 1,300 tested, 2% active; AID 504908, 2011;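 active = inhibition above a set limit, roughly 3 SD of non-fluorescent compound noise, cut at about 38% in these data; inactive = inhibition at or below that limit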;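 note: loss of bead fluorescence from 50 nM FITC arrestin peptide bound to appendage; 0% = negative control wells and 100% = excess unlabelled arrestin peptide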
Target sequence (P63010 whole entry, looked up, the tested form may be a part, one chain of several): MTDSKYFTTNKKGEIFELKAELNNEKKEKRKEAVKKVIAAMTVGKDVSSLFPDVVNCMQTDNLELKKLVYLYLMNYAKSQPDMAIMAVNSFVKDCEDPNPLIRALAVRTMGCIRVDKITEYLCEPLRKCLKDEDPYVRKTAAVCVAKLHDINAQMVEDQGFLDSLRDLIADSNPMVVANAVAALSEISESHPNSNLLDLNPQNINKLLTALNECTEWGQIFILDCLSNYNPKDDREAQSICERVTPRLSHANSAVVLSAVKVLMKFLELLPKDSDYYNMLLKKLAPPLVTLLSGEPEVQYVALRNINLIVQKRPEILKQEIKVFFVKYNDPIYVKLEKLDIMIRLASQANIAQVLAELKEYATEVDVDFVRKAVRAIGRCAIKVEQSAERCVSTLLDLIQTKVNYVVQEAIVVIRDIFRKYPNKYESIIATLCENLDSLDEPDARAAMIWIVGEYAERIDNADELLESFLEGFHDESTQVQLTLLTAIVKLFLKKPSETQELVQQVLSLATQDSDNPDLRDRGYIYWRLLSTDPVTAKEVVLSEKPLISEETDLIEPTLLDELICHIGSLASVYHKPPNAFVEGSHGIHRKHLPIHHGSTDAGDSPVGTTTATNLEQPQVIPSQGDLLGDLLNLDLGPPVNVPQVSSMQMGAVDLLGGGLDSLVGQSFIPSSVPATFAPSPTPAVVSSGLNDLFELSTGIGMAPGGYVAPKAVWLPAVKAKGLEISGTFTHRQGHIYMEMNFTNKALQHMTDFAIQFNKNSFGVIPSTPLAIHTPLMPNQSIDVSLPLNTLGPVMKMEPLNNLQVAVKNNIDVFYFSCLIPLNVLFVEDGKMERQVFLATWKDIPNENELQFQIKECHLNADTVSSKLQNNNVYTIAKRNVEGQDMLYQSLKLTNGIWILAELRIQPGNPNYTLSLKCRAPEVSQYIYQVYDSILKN
GST-FITC bead – GST-fluorescein capture on glutathione beads, confirmation, artefact control for arrestin-AP2 inhibitor project, biochemical, cherry pick 1, flow cytometry | inhibition, % at 10 µM | GST-fluorescein binding to GSH beads, fluorescence, counter-screen | shares compounds with Arr AP2 block | AID 588338, 2011 | 1,300 tested, 2% active;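 active = inhibition above 50%, about 3 SD of the inhibition seen with non-fluorescent compounds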;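 note: fluorescein maleimide labelled GST captured on 4 micron glutathione beads; higher means more loss of bead fluorescence from quenching or blocked binding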
Numbers without * were called inactive; nt = no result given. An excerpt weighted towards active compounds, which were near 4% of everything screened.

SMILES	iPSC survival up	Cardio protect	SENP1 inh	FAS-TE inh	GRIN3A LBD mod	Arr AP2 block	Arr-AP2 CP1	GST-FITC bead
Cc1occc1C(=O)Nc1nnc(C(F)(F)F)s1	-2	-2	2	-7	0	13	nt	nt
CCC[C@H]1CN(c2ccccc2)C(=O)[C@@H]1CC(=O)NC	-3	2	1	-10	nt	nt	nt	nt
Cc1ccc(OCCC(=O)Nc2ccc3c(c2)OCO3)cc1	0	3	0	-3	1	7	1	-6
Nc1ncncc1-c1ccc(Cl)cc1	0	-2	0	-3	-1	13	nt	nt
O=C(COc1coc(CN2CCc3ccccc3C2)cc1=O)Nc1cccc(F)c1	-1	-2	-3	-2	-2	-25	nt	nt
COc1cc(C)c(S(=O)(=O)N2CCCC2)cc1C(C)C	-1	5	0	4	0	57*	-5	2
CCN(C(=O)CSc1nc2ccccc2[nH]1)C1CCS(=O)(=O)C1 (centres undefined)	2	3	0	-6	0	54*	-6	-6
O=[N+]([O-])c1ccc(CNc2cccc(Cl)c2)s1	0	-8	0	3	-4	60*	-7	1
Cc1cc(OCC(=O)OCC(=O)N2CCCCC2)ccc1Cl	4	9	4	-1	nt	nt	nt	nt
Cc1ccc(S(=O)(=O)/N=C(\N)Nc2nc(C)c3ccccc3n2)cc1	0	-9	1	12	-2	2	nt	nt
COc1ccc(NC(=O)CCCCn2c(=O)[nH]c3ccccc3c2=O)cc1	2	-2	-3	0	4	5	-3	-3
CC(=O)c1ccc(NC(=O)C2C3C=CC(C3=C(c3ccccc3)c3ccccc3)C2C(=O)O)cc1 (centres undefined)	4	1	0	3	-30	56*	-3	-5
CCn1cc(C(=O)Nc2ccc(C)c([N+](=O)[O-])c2)cn1	0	-2	-1	4	-7	57*	-2	-4
COc1ccc(NC(=O)C2CCCN(S(=O)(=O)c3c(C)[nH]c(=O)[nH]c3=O)C2)cc1OC (centres undefined)	0	7	-2	-7	0	60*	-10	-3
CC(C)c1ccc(NC(=O)c2cc(-c3cc(F)ccc3OCC3CCCO3)n[nH]2)cc1 (centres undefined)	5	-12	-3	20	nt	nt	nt	nt
Cc1ccc(NS(=O)(=O)c2ccc3c(c2)OCCCO3)cc1S(=O)(=O)N1CCOCC1	0	-2	0	-1	0	58*	1	-1
CCOC1(OCC)OC(c2ccccc2)=C(C#N)C(C=Cc2ccccc2)C1(OCC)OCC (centres undefined)	0	-5	3	21	nt	nt	nt	nt
CN1c2ccccc2N(C)C1(C)c1ccccc1	-1	-19	-23	2	-2	67*	62*	26
COc1cccc(C(=O)Nc2ccc(NC(=O)c3ccco3)c(Cl)c2)c1	0	30	1	8	8	56*	1	-6
O=C(COC(=O)Cn1cnc2ccccc21)Nc1ccc2c(c1)C(=O)c1ccccc1C2=O	0	22	3	-13	4	100*	24	33
